According to PMC4001804 (Journal of pharmaceutical sciences, 2014):
Like-named read-outs stand apart in the source and are kept apart here.

Key:
[1] = Single-dose subcutaneous serum pharmacokinetics, analysis of individual animals; format: in vivo, female Sprague-Dawley rats
Procedure, shortened: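 Three-month-old female rats (200–240 g), acclimated two weeks, n = 4, got one subcutaneous dose. Tail-vein blood was drawn at 0, 2, 5, 10, 20, 30, 60, 180 and 360 min, clotted at ambient temperature, spun 14,000 rpm 10 min refrigerated, and serum stored at −80°C. Immunoreactive hPTH(1-34) was measured by ELISA. Parameters came from individual animals; half-life was reported as geometric mean.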

[2] = design: species or system female Sprague-Dawley rats; details: female, Sprague-Dawley, rat, in vivo
[3] = 10 μg/kg (2.4 nmoles/kg) iv bolus dose; ref 10 (Jones et al.); cited from earlier work

CC[C@H](C)[C@H](NC(=O)[C@H](CCC(=O)O)NC(=O)[C@H](CO)NC(=O)[C@@H](NC(=O)[C@@H](N)CO)C(C)C)C(=O)N[C@@H](CCC(N)=O)C(=O)N[C@@H](CC(C)C)C(=O)N[C@@H](CCSC)C(=O)N[C@@H](Cc1cnc[nH]1)C(=O)N[C@@H](CC(N)=O)C(=O)N[C@@H](CC(C)C)C(=O)NCC(=O)N[C@@H](CCCCN)C(=O)N[C@@H](Cc1cnc[nH]1)C(=O)N[C@@H](CC(C)C)C(=O)N[C@@H](CC(N)=O)C(=O)N[C@@H](CO)C(=O)N[C@@H](CCSC)C(=O)N[C@@H](CCC(=O)O)C(=O)N[C@@H](CCCN=C(N)N)C(=O)N[C@H](C(=O)N[C@@H](CCC(=O)O)C(=O)N[C@@H](Cc1c[nH]c2ccccc12)C(=O)N[C@@H](CC(C)C)C(=O)N[C@@H](CCCN=C(N)N)C(=O)N[C@@H](CCCCN)C(=O)N[C@@H](CCCCN)C(=O)N[C@@H](CC(C)C)C(=O)N[C@@H](CCC(N)=O)C(=O)N[C@@H](CC(=O)O)C(=O)N[C@H](C(=O)N[C@@H](Cc1cnc[nH]1)C(=O)N[C@@H](CC(N)=O)C(=O)N[C@@H](Cc1ccccc1)C(=O)O)C(C)C)C(C)C [PTH(1-34), teriparatide]
half-life ([1]; female, Sprague-Dawley, rat, serum, sc, 19.4 nmoles/kg): 59 min
Time by which serum concentrations returned to background levels ([1]; single sc dose 19.4 nmoles/kg): ≤ 6 h
clearance [2]: 83 mL/min/kg
bioavailability ([2]; sc): 47%
clearance [3]: 98 mL/min/kg
